Assay results pooled from the literature.
Lines come from different studies, so protocols differ.
Target: RAC-beta serine/threonine-protein kinase (AKT2, Homo sapiens, UniProt P31751)

| SMILES | assay | setting | remaining binding [%] |
| --- | --- | --- | --- |
| Cc1nc(N2CC[C@@H](O)C2)ncc1-c1cc(C(F)(F)F)cc2[nH]ncc12 | binding, competition with immobilised ligand | 1 µM | 87 |
| O=C(c1ccc(Nc2ncc(Cl)c(-c3cc4ccccc4s3)n2)cc1)N1CCC(N2CCCC2)CC1 | binding, competition with immobilised ligand | 1 µM | 88 |
| COc1ncc2cc3ccccc3nc2c1C#N | cell-free assay, competition with immobilised ligand | 5 µM | 95 |
| CC(=O)N1CCC(c2ccc(C(=O)NC(=N)N)cc2C(F)(F)F)CC1 | cell-free assay, competition with immobilised ligand | 1 µM | 99 |
| N[C@H]1CCN(c2nccc(-c3cnn4ncccc34)n2)C1 | binding | 1 µM | 100 |
| O=C(c1ccc(Nc2ncc(Cl)c(-c3ccc(Cl)s3)n2)cc1)N1CCC(N2CCCC2)CC1 | binding, competition with immobilised ligand | 1 µM | 89 |
| C[C@@H]1CCN(c2nccc(-c3cnn4ncccc34)n2)C1 | binding | 1 µM | 93 |
| Cc1c(NC(=O)c2cc(C(N)=O)nc3cc(F)ccc23)c(C(F)(F)F)nn1Cc1ccc(C#N)cc1 | cell-free assay, competition with immobilised ligand | 1 µM | 98 |
| CN(C)c1nccc(-c2cnc3ncccn23)n1 | binding | 1 µM | 88 |
| O=C(NCCCN1CCOCC1)c1ccc(Nc2nccc(-c3cc4ccccc4s3)n2)cc1 | binding, competition with immobilised ligand | 1 µM | 87 |
| c1cnn2ncc(-c3ccnc(N4CCC45COC5)n3)c2c1 | binding | 1 µM | 96 |
| N#Cc1ccccc1CSc1nnc2c(n1)[nH]c1ccccc12 | binding, competition with immobilised ligand | 10 µM | 93 |
| COc1cnc(Nc2cccc(S(N)(=O)=O)c2)nc1N1CCN(c2ccccc2)C(=O)C1 | binding, competition with immobilised ligand | 1 µM | 100 |
| O=C(O)[C@H]1[C@H](Cn2nnc3ccccc3c2=O)CC[C@@H]1C(=O)c1ccc(OCCC2CCOCC2)cc1 | cell-free assay, competition with immobilised ligand | 1 µM | 88 |
| O=C(Nc1c[nH]nc1C(=O)NC1CCNCC1)c1cc(F)cc(F)c1 | binding, competition with immobilised ligand | 1 µM | 87 |
| CN(C)c1ncc(F)c(-c2cnn3ncccc23)n1 | binding | 1 µM | 100 |
| CC(C)CC(=O)N1CCc2nc(-c3ccc(Br)cc3)nc(N(C)Cc3ccccc3)c2C1 | cell-free assay, competition with immobilised ligand | 0.1 µM | 100 |
| CN(C)c1nccc(-c2cnn3ncccc23)n1 | binding | 1 µM | 100 |
| C[C@@H]1CN(c2ccc3ncc(-c4ccc5[nH]nc(C6CC6)c5c4)n3n2)C[C@H](C)O1 | binding, competition with immobilised ligand | 50 nM | 100 |
| CCC(=O)N[C@@H]1CC[C@H](C(=O)N(C)c2ccc(-c3nc4ccccc4o3)cc2)C1 | cell-free assay, competition with immobilised ligand | 1 µM | 72 |
| c1cncc(-c2cccc(Nc3nccc(NC4CCCCC4)n3)c2)c1 | binding, competition with immobilised ligand | 10 µM | 62 |
| COc1cnc(Nc2cccc(S(N)(=O)=O)c2)nc1N1CCN(c2ccccc2)CC1 | binding, competition with immobilised ligand | 1 µM | 94 |
| CCCOc1ccc([C@H]2[C@H](C(=O)O)[C@@H](c3ccc4c(c3)OCO4)CN2CC(=O)Nc2c(CC)cccc2CC)cc1 | cell-free assay, competition with immobilised ligand | 1 µM | 100 |
| C[C@@H](c1ccc(-n2cnc3c(N)ncnc32)cc1)N1CCc2nn(C)c(Cc3ccccc3)c2C1=O | binding, competition with immobilised ligand | 0.1 µM | 99 |
